Assay [1] relates to Streptococcus mutans. The assay can be described thus: Antibacterial activity against Streptococcus mutans ATCC 25175 up to 800 ug/ml after 2 days by broth dilution method. It is filed as functional, organism-based. Put shortly: (§1)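 Twofold broth dilution in 3.7% brain heart infusion broth. Sample dissolved in DMF, 1% DMF final, top concentration 800 µg/ml. Inoculated with 2-day-old culture reactivated in stationary culture at 37°. Stationary incubation for 2 days, turbidity read at 660 nm; MIC taken as lowest concentration showing no growth.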

Assay [2] has as its system Bacillus subtilis. The assay can be described thus: Antibacterial activity against Bacillus subtilis ATCC 9372 up to 800 ug/ml after 2 days by broth dilution method. Type of assay: functional, organism-based. The method, boiled down:
(§2)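 Broth dilution in 0.8% nutrient broth, 0.5% yeast extract and 0.1% glucose. Compound in DMF, diluted twofold, 1% DMF final, highest 800 µg/ml. Inoculum was a 2-day-old culture, reactivated at 30° with shaking (B. subtilis), at 30° stationary (Br. ammoniagenes) or at 37° stationary (others). Stationary incubation 2 days; growth by OD at 660 nm; MIC = lowest concentration with no growth.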
(Broth dilution looks for growth in wells or tubes with falling amounts of substance.)

Assay [3] concerns Staphylococcus aureus. The assay can be described thus: Antibacterial activity against Staphylococcus aureus ATCC 12598 up to 800 ug/ml after 2 days by broth dilution method. It is filed as functional, organism-based. Put shortly:
as §2

The subject of assay [4] is Corynebacterium ammoniagenes. The assay can be described thus: Antibacterial activity against Brevibacterium ammoniagenes ATCC 6872 up to 800 ug/ml after 2 days by broth dilution method. Type of assay: functional, organism-based. The method, boiled down: as §2
Assay [5] relates to Cutibacterium acnes. The assay can be described thus: Antibacterial activity against Propionibacterium acnes ATCC 11827 up to 800 ug/ml after 2 days by broth dilution method. Type of assay: functional, organism-based. Put shortly:
as §2

In assay [6] the test system is Bacillus subtilis. The assay is described as follows: Antibacterial activity against Bacillus subtilis ATCC 9372 after 2 days by broth dilution method in presence of 0.5 MIC of crinitol. It is filed as functional. As to conditions: ATCC 9372, 48 h.
Assay [7] concerns Staphylococcus aureus. The assay can be described thus: Antibacterial activity against Staphylococcus aureus ATCC 12598 after 2 days by broth dilution method in presence of 0.5 MIC of crinitol. Type of assay: functional. The following applies: ATCC 12598, 48 h.
The test system of assay [8] is Cutibacterium acnes. The assay can be described thus: Antibacterial activity against Propionibacterium acnes ATCC 11827 after 2 days by broth dilution method. It is filed as functional. As to conditions: ATCC 11827, 48 h. Put shortly: as §2
In assay [9] the test system is Corynebacterium ammoniagenes. The assay can be described thus: Antibacterial activity against Brevibacterium ammoniagenes ATCC 6872 after 2 days by broth dilution method. Type of assay: functional. As to conditions: ATCC 6872, 48 h. The method, boiled down: as §2
Assay [10] has as its system Bacillus subtilis. The assay can be described thus: Antibacterial activity against Bacillus subtilis ATCC 9372 after 2 days by broth dilution method. It is filed as functional. The following applies: ATCC 9372, 48 h. The method, boiled down:
as §2

Assay [11] has as its system Cutibacterium acnes. The assay can be described thus: Antibacterial activity against Propionibacterium acnes ATCC 11827 after 2 days by broth dilution method in presence of 0.5 MIC of crinitol. It is filed as functional. As to conditions: ATCC 11827, 48 h.
Assay [12] deals with Streptococcus mutans. The assay is described as follows: Antibacterial activity against Streptococcus mutans ATCC 25175 after 2 days by broth dilution method. As to conditions: ATCC 25175, 48 h. Type of assay: functional. Put shortly:
as §1

In assay [13] the test system is Streptococcus mutans. The assay can be described thus: Ratio of MIC for Streptococcus mutans ATCC 25175 to MIC for Streptococcus mutans ATCC 25175 in presence of 0.5 MIC of crinitol. It is filed as functional.
The subject of assay [14] is Streptococcus mutans. The assay can be described thus: Antibacterial activity against Streptococcus mutans ATCC 25175 after 2 days by broth dilution method in presence of 0.5 MIC of crinitol. It is filed as functional. The following applies: ATCC 25175, 48 h.
Assay [15] has as its system Staphylococcus aureus. The assay can be described thus: Antibacterial activity against Staphylococcus aureus ATCC 12598 after 2 days by broth dilution method. Type of assay: functional. As to conditions: ATCC 12598, 48 h. The method, boiled down: as §2
Assay [16] concerns Corynebacterium ammoniagenes. The assay can be described thus: Antibacterial activity against Brevibacterium ammoniagenes ATCC 6872 after 2 days by broth dilution method in presence of 0.5 MIC of crinitol. The following applies: ATCC 6872, 48 h. Type of assay: functional.
The test system of assay [17] is Staphylococcus aureus. The assay is described as follows: Antibacterial activity against Staphylococcus aureus ATCC 12598 after 2 days by broth dilution method in presence of 0.5 MIC of butylated hydroxytoluene. The following applies: ATCC 12598, 48 h. Type of assay: functional. Put shortly:
(§3)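 Checkerboard: twofold dilutions of crinitol crossed with twofold dilutions of the antioxidant (BHA or BHT). Medium was nutrient broth/yeast extract/glucose, or 3.7% brain heart infusion for S. mutans. DMF at 1% final, 2-day-old inoculum, stationary culture 2 days. Growth by OD 660 nm; MIC = lowest concentration without growth.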

Assay [18] has as its system Cutibacterium acnes. The assay can be described thus: Ratio of MIC for Propionibacterium acnes ATCC 11827 to MIC for Propionibacterium acnes ATCC 11827 in presence of 0.5 MIC of butylated hydroxyanisole. It is filed as functional.
The subject of assay [19] is Cutibacterium acnes. The assay can be described thus: Antibacterial activity against Propionibacterium acnes ATCC 11827 after 2 days by broth dilution method in presence of 0.5 MIC of butylated hydroxyanisole. It is filed as functional. As to conditions: ATCC 11827, 48 h. The method, boiled down:
as §3

The subject of assay [20] is Bacillus subtilis. The assay can be described thus: Ratio of MIC for Bacillus subtilis ATCC 9372 to MIC for Bacillus subtilis ATCC 9372 in presence of 0.5 MIC of butylated hydroxyanisole. It is filed as functional.
Assay [21] has as its system Cutibacterium acnes. The assay can be described thus: Ratio of MIC for Propionibacterium acnes ATCC 11827 to MIC for Propionibacterium acnes ATCC 11827 in presence of 0.5 MIC of butylated hydroxytoluene. It is filed as functional.
The test system of assay [22] is Bacillus subtilis. The assay can be described thus: Ratio of MIC for Bacillus subtilis ATCC 9372 to MIC for Bacillus subtilis ATCC 9372 in presence of 0.5 MIC of butylated hydroxytoluene. It is filed as functional.
The test system of assay [23] is Corynebacterium ammoniagenes. The assay can be described thus: Ratio of MIC for Brevibacterium ammoniagenes ATCC 6872 to MIC for Brevibacterium ammoniagenes ATCC 6872 in presence of 0.5 MIC of butylated hydroxyanisole. It is filed as functional.
Assay [24] has as its system Streptococcus mutans. The assay is described as follows: Ratio of MIC for Streptococcus mutans ATCC 25175 to MIC for Streptococcus mutans ATCC 25175 in presence of 0.5 MIC of butylated hydroxytoluene. Type of assay: functional.
For assay [25], the system named is Streptococcus mutans. The assay can be described thus: Antibacterial activity against Streptococcus mutans ATCC 25175 after 2 days by broth dilution method in presence of 0.5 MIC of butylated hydroxyanisole. It is filed as functional. The following applies: ATCC 25175, 48 h. The method, boiled down:
as §3

Assay [26] has as its system Corynebacterium ammoniagenes. The assay is described as follows: Ratio of MIC for Brevibacterium ammoniagenes ATCC 6872 to MIC for Brevibacterium ammoniagenes ATCC 6872 in presence of 0.5 MIC of butylated hydroxytoluene. Type of assay: functional.
Assay [27] has as its system Streptococcus mutans. The assay is described as follows: Antibacterial activity against Streptococcus mutans ATCC 25175 after 2 days by broth dilution method in presence of 0.5 MIC of butylated hydroxytoluene. It is filed as functional. The following applies: ATCC 25175, 48 h. The method, boiled down:
as §3

Assay [28] concerns Bacillus subtilis. The assay can be described thus: Antibacterial activity against Bacillus subtilis ATCC 9372 after 2 days by broth dilution method in presence of 0.5 MIC of butylated hydroxytoluene. It is filed as functional. As to conditions: ATCC 9372, 48 h. The method, boiled down:
as §3

The test system of assay [29] is Corynebacterium ammoniagenes. The assay can be described thus: Antibacterial activity against Brevibacterium ammoniagenes ATCC 6872 after 2 days by broth dilution method in presence of 0.5 MIC of butylated hydroxyanisole. As to conditions: ATCC 6872, 48 h. It is filed as functional. The method, boiled down:
as §3

Assay [30] concerns Staphylococcus aureus. The assay can be described thus: Antibacterial activity against Staphylococcus aureus ATCC 12598 after 2 days by broth dilution method in presence of 0.5 MIC of butylated hydroxyanisole. Type of assay: functional. The following applies: ATCC 12598, 48 h. The method, boiled down: as §3
For assay [31], the system named is Bacillus subtilis. The assay can be described thus: Antibacterial activity against Bacillus subtilis ATCC 9372 after 2 days by broth dilution method in presence of 0.5 MIC of butylated hydroxyanisole. Type of assay: functional. The following applies: ATCC 9372, 48 h. The method, boiled down:
as §3

Assay [32] concerns Corynebacterium ammoniagenes. The assay is described as follows: Antibacterial activity against Brevibacterium ammoniagenes ATCC 6872 after 2 days by broth dilution method in presence of 0.5 MIC of butylated hydroxytoluene. It is filed as functional. As to conditions: ATCC 6872, 48 h. The method, boiled down: as §3
In assay [33] the test system is Cutibacterium acnes. The assay is described as follows: Antibacterial activity against Propionibacterium acnes ATCC 11827 after 2 days by broth dilution method in presence of 0.5 MIC of butylated hydroxytoluene. It is filed as functional. As to conditions: ATCC 11827, 48 h. The method, boiled down:
as §3

Each structure is given as a SMILES string. Converted amounts (≈) assume the structure as drawn. The source made the active and inactive calls. The rule behind the calls is not given here.

As for `CC(=O)OC/C=C(\C)CC/C=C(\C)C[C@H](/C=C(\C)CCC=C(C)C)OC(C)=O`, the outcome (in the assay with Streptococcus mutans [1]; with Bacillus subtilis [2]; with Staphylococcus aureus [3]; in assay [4]; in the assay on Cutibacterium acnes [5]) was inactive.
`CC(=O)O[C@@H](/C=C(\C)CCC=C(C)C)C/C(C)=C/CC/C(C)=C/CO`: the result (in the assay with Streptococcus mutans [1]; with Bacillus subtilis [2]; in the assay on Staphylococcus aureus [3]; in assay [4]; with Cutibacterium acnes [5]) was inactive.
With `CC(C)=CCC/C(C)=C/C(=O)C/C(C)=C/CC/C(C)=C/CO`, the result (in the assay with Streptococcus mutans [1]; in the assay on Bacillus subtilis [2]; in the assay with Staphylococcus aureus [3]; in [4]; with Cutibacterium acnes [5]) was inactive.
As for `CC(C)=CCC/C(C)=C/CC/C(C)=C/CC/C(C)=C/CO`, the result (in the assay on Streptococcus mutans [1]; in the assay with Bacillus subtilis [2]; with Staphylococcus aureus [3]; in assay [4]; in the assay on Cutibacterium acnes [5]) was inactive.
Take `COc1ccc(O)c(C(C)(C)C)c1.COc1ccc(O)cc1C(C)(C)C` [BUTYLATED HYDROXYANISOLE]: the MIC in the assay with Bacillus subtilis [6] is 50 µg/mL; in the assay with Staphylococcus aureus [7], 200 µg/mL; with Cutibacterium acnes [8] it was 50 µg/mL; in assay [9] it was 200 µg/mL; with Bacillus subtilis [10] it was 100 µg/mL; in the assay with Cutibacterium acnes [11], 6.25 µg/mL. The minimum inhibitory concentration (MIC) was 100 µg/mL in the assay with Streptococcus mutans [12], 12.5 µg/mL in the assay on Streptococcus mutans [14], 200 µg/mL against Staphylococcus aureus [15] and 100 µg/mL in assay [16]. In addition, the Ratio in the assay with Streptococcus mutans [13] is listed as 18.
Take `Cc1cc(C(C)(C)C)c(O)c(C(C)(C)C)c1` [BUTYLATED HYDROXYTOLUENE]: the MIC in the assay on Bacillus subtilis [6] stood at 6.25 µg/mL; with Cutibacterium acnes [8] it was 25 µg/mL (≈ 113 µM); in assay [9] it was 25 µg/mL (≈ 113 µM); against Bacillus subtilis [10], 25 µg/mL (≈ 113 µM); in the assay on Cutibacterium acnes [11] it was 6.25 µg/mL; against Streptococcus mutans [12], 25 µg/mL (≈ 113 µM). Also, the MIC in the assay on Streptococcus mutans [14] is 1.57 µg/mL; in the assay on Staphylococcus aureus [15], greater than 800 µg/mL; in assay [16], 12.5 µg/mL. Besides, in the assay with Streptococcus mutans [13], the Ratio was 16.
`CC(C)=CCC/C(C)=C/[C@H](O)C/C(C)=C/CC/C(C)=C/CO` [CRINITOL]: the minimal inhibitory concentration (MIC) was found to be 400 µg/mL in the assay on Staphylococcus aureus [17]; 25 µg/mL (≈ 81.6 µM) against Cutibacterium acnes [8]; 100 µg/mL (≈ 326 µM) in assay [9]; 50 µg/mL (≈ 163 µM) in the assay with Bacillus subtilis [10]; 6.25 µg/mL in the assay with Cutibacterium acnes [19]; 50 µg/mL (≈ 163 µM) with Streptococcus mutans [12]. Moreover, the MIC is 12.5 µg/mL in the assay with Streptococcus mutans [25]; 400 µg/mL (≈ 1310 µM) in the assay on Staphylococcus aureus [15]; 0.78 µg/mL with Streptococcus mutans [27]; 12.5 µg/mL with Bacillus subtilis [28]; 100 µg/mL in [29]; 400 µg/mL with Staphylococcus aureus [30]. The results for the MIC (in the assay on Bacillus subtilis [31]; in [32]; in the assay on Cutibacterium acnes [33]) were 50 µg/mL, 50 µg/mL and 6.25 µg/mL, respectively. Further, the Ratio in the assay with Cutibacterium acnes [18] stood at 4; in the assay with Bacillus subtilis [20], 1; in the assay on Cutibacterium acnes [21], 4; in the assay with Bacillus subtilis [22], 4; in [23], 1; in the assay on Streptococcus mutans [24] it was 64. Besides, the Ratio in [26] stood at 2.

As a reminder, the MIC is the lowest concentration that inhibits growth of the organism.
